Assay results as given in ChEMBL document CHEMBL2203199, “Heterocycle-functional gramine analogues: solvent- and catalyst-free synthesis and their inhibition activities against cell proliferation” (Eur J Med Chem, 2012).
In brackets after ≈: the same amount, converted by molar mass. Activity calls are given as the source filed them. No cut-off for these calls is given here.

Experiments:
SGC-7901 [1] = assay: Cytotoxicity against human SGC7901 cells after 72 hrs by MTT assay; format: functional, cell-based; conditions: for IC50: Homo sapiens, SGC-7901, 72 h
In short: (§1)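 Cells seeded at 2 × 10⁴ per well and grown to subconfluence before treatment. MTT (5 mg/mL stock in PBS) added, then 4 h incubation for formazan formation. Formazan dissolved in DMSO and absorbance read at 570 nm. IC50 determined from concentration-dependent inhibition. Assays run in triplicate across three independent experiments, reported as mean ± S.D.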

HepG2 [2] = assay: Cytotoxicity against human HepG2 cells after 72 hrs by MTT assay; format: functional, cell-based; conditions: for IC50: Homo sapiens, HepG2, 72 h; in short: as §1
NCI-H460 [3] = assay: Cytotoxicity against human NCI-H460 cells after 72 hrs by MTT assay; format: functional, cell-based; conditions: for IC50: Homo sapiens, NCI-H460, 72 h; in short: as §1
BGC-823 [4] = assay: Cytotoxicity against human BGC823 cells after 72 hrs by MTT assay; format: functional, cell-based; conditions: for IC50: Homo sapiens, BGC-823, 72 h; in short: as §1
SGC-7901 [5] = assay: Cytotoxicity against human SGC7901 cells assessed as change in cell morphology at 20 ug/mL after 48 hrs by inverted microscopy; format: functional, cell-based
NCI-H460 [6] = assay: Cytotoxicity against human NCI-H460 cells assessed as change in cell morphology at 20 ug/mL after 48 hrs by inverted microscopy; format: functional, cell-based
NCI-H460 [7] = assay: Cytotoxicity against human NCI-H460 cells assessed as growth inhibition at 40 ug/mL after 72 hrs by MTT assay; format: functional; conditions: NCI-H460, 72 h, read-out: GI
In short: (§2)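 Growth inhibition by MTT after seeding at 2 × 10⁴ cells per well and growth to subconfluence, with 5-FU as positive control. MTT stock 5 mg/mL in PBS, 4 h formazan formation, then DMSO solubilisation and A570 read. Triplicate wells, three independent experiments, mean ± S.D.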

BGC-823 [8] = assay: Cytotoxicity against human BGC823 cells assessed as growth inhibition at 40 ug/mL after 72 hrs by MTT assay; format: functional; conditions: BGC-823, 72 h, read-out: GI; in short: as §2
SGC-7901 [9] = assay: Cytotoxicity against human SGC7901 cells assessed as growth inhibition at 40 ug/mL after 72 hrs by MTT assay; format: functional; conditions: SGC-7901, 72 h, read-out: GI; in short: as §2
HepG2 [10] = assay: Cytotoxicity against human HepG2 cells assessed as growth inhibition at 40 ug/mL after 72 hrs by MTT assay; format: functional; conditions: HepG2, 72 h, read-out: GI; in short: as §2

Row | Structure (SMILES) | IC50 (SGC-7901 [1]) [µg/mL] | IC50 (HepG2 [2]) [µg/mL] | IC50 (NCI-H460 [3]) [µg/mL] | IC50 (BGC-823 [4]) [µg/mL] | Activity (HepG2 [2]) | Activity (SGC-7901 [5]) | Activity (NCI-H460 [6]) | Activity (BGC-823 [4]) | inhibition of growth at 40 µg/mL (NCI-H460 [7]) [%] | inhibition of growth at 40 µg/mL (BGC-823 [8]) [%] | inhibition of growth at 40 µg/mL (SGC-7901 [9]) [%] | inhibition of growth at 40 µg/mL (HepG2 [10]) [%] | growth inhibition (GI) (SGC-7901 [1]) [%] | growth inhibition (GI) (HepG2 [2]) [%] | growth inhibition (GI) (NCI-H460 [3]) [%] | growth inhibition (GI) (BGC-823 [4]) [%]
1 | Cn1cc(C(Nc2ccccn2)c2ccccn2)c2ccccc21 (centres undefined) | > 100 | > 100 | > 100 | > 100 | – | – | – | – | – | – | – | – | – | – | – | –
2 | Fc1ccc(C(c2c[nH]c3ccccc23)n2cccn2)cc1 (centres undefined) | 8.5 (≈ 29.2 µM) | 8 (≈ 27.5 µM) | 8.5 (≈ 29.2 µM) | 5.7 (≈ 19.6 µM) | Dose-dependent effect | Active | Active | Dose-dependent effect | – | – | – | – | – | – | – | –
3 | Fc1ccccc1C(Nc1nc2ccccc2s1)c1c[nH]c2ccccc12 (centres undefined) | 9.4 (≈ 25.2 µM) | 7 (≈ 18.7 µM) | 12.1 (≈ 32.4 µM) | 8.1 (≈ 21.7 µM) | Dose-dependent effect | – | – | Dose-dependent effect | – | – | – | – | – | – | – | –
4 | Cn1cc(C(Nc2nc3ccccc3s2)c2ccccc2F)c2ccccc21 (centres undefined) | > 100 | > 100 | > 100 | > 100 | – | – | – | – | – | – | – | – | – | – | – | –
5 | c1ccc(NC(c2ccncc2)c2c[nH]c3ccccc23)nc1 (centres undefined) | > 100 | > 100 | > 100 | > 100 | – | – | – | – | – | – | – | – | – | – | – | –
6 | c1ccc(C(Nc2ccccn2)c2c[nH]c3ccccc23)cc1 (centres undefined) | 24.9 (≈ 83.2 µM) | 27.6 (≈ 92.2 µM) | 35.3 (≈ 118 µM) | 29.4 (≈ 98.2 µM) | – | – | – | – | – | – | – | – | – | – | – | –
7 | c1ccc(NC(c2ccccn2)c2c[nH]c3ccccc23)nc1 (centres undefined) | 51.4 (≈ 171 µM) | > 100 | > 100 | 46.9 (≈ 156 µM) | – | – | – | – | – | – | – | – | – | – | – | –
8 | Cn1cc(C(Nc2ccccn2)c2ccc(C(F)(F)F)cc2)c2ccccc21 (centres undefined) | 13.8 (≈ 36.2 µM) | 12.9 (≈ 33.8 µM) | 16 (≈ 42 µM) | 16.8 (≈ 44 µM) | – | – | – | – | 71.4 | 71.4 | 71.4 | 71.4 | – | – | – | –
9 | Clc1ccccc1C(Nc1nc2ccccc2s1)c1c[nH]c2ccccc12 (centres undefined) | 10.5 (≈ 26.9 µM) | 9 (≈ 23.1 µM) | 13.2 (≈ 33.9 µM) | 8.1 (≈ 20.8 µM) | – | Active | Active | – | – | – | – | – | – | – | – | –
10 | Fc1ccccc1C(Nc1ccccn1)c1c[nH]c2ccccc12 (centres undefined) | 24.5 (≈ 77.2 µM) | 28.7 (≈ 90.4 µM) | 24.9 (≈ 78.5 µM) | 37.6 (≈ 118 µM) | – | – | – | – | 71.4 | 71.4 | 71.4 | 71.4 | – | – | – | –
11 | O=c1[nH]cc(F)c(=O)[nH]1 [FLUOROURACIL] | 8.7 (≈ 66.9 µM) | 9.3 (≈ 71.5 µM) | 7.2 (≈ 55.4 µM) | 8.2 (≈ 63 µM) | Dose-dependent effect | – | – | Dose-dependent effect | – | – | – | – | 66.8 | 66.8 | 66.8 | 66.8
12 | CN(C)Cc1c[nH]c2ccccc12 [GRAMINE] | 77.3 (≈ 444 µM) | > 100 | 74.5 (≈ 428 µM) | 62.8 (≈ 360 µM) | – | – | – | – | – | – | – | – | – | – | – | –
13 | Cn1cc(C(Nc2ccccn2)c2ccccc2Cl)c2ccccc21 (centres undefined) | 27.1 (≈ 77.9 µM) | 26.5 (≈ 76.2 µM) | 66.7 (≈ 192 µM) | 39.2 (≈ 113 µM) | – | – | – | – | – | – | – | – | – | – | – | –
14 | FC(F)(F)c1ccc(C(Nc2ccccn2)c2c[nH]c3ccccc23)cc1 (centres undefined) | 13.5 (≈ 36.7 µM) | 12.1 (≈ 32.9 µM) | 8.6 (≈ 23.4 µM) | 10.1 (≈ 27.5 µM) | – | Active | Active | – | 71.4 | 71.4 | 71.4 | 71.4 | – | – | – | –
15 | Clc1ccc(C(Nc2ccccn2)c2c[nH]c3ccccc23)cc1 (centres undefined) | 19.2 (≈ 57.5 µM) | 18.6 (≈ 55.7 µM) | 17.4 (≈ 52.1 µM) | 22.8 (≈ 68.3 µM) | – | – | – | – | 71.4 | 71.4 | 71.4 | 71.4 | – | – | – | –
16 | Cn1cc(C(Nc2ccccn2)c2ccc(Cl)cc2)c2ccccc21 (centres undefined) | 25 (≈ 71.9 µM) | 25.5 (≈ 73.3 µM) | 32.1 (≈ 92.3 µM) | 30.8 (≈ 88.5 µM) | – | – | – | – | – | – | 70.8 | 73.6 | – | – | – | –
17 | Cn1cc(C(Nc2ccccn2)c2ccncc2)c2ccccc21 (centres undefined) | 37.9 (≈ 121 µM) | 42.5 (≈ 135 µM) | 56 (≈ 178 µM) | 47.1 (≈ 150 µM) | – | – | – | – | – | – | – | – | – | – | – | –
18 | Fc1ccc(C(c2c[nH]c3ccccc23)n2cncn2)cc1 (centres undefined) | 8.2 (≈ 28.1 µM) | 8.4 (≈ 28.7 µM) | 10.7 (≈ 36.6 µM) | 10.3 (≈ 35.2 µM) | Dose-dependent effect | – | – | Dose-dependent effect | – | – | – | – | – | – | – | –
19 | Clc1ccccc1C(Nc1ccccn1)c1c[nH]c2ccccc12 (centres undefined) | 14.9 (≈ 44.6 µM) | 13.1 (≈ 39.2 µM) | 12.2 (≈ 36.5 µM) | 22.7 (≈ 68 µM) | – | Active | Active | – | 71.4 | 71.4 | 71.4 | 71.4 | – | – | – | –
20 | Fc1ccc(C(Nc2ccccn2)c2c[nH]c3ccccc23)cc1 (centres undefined) | 21.5 (≈ 67.7 µM) | 23 (≈ 72.5 µM) | 24 (≈ 75.6 µM) | 21.8 (≈ 68.7 µM) | – | – | – | – | 71.4 | 71.4 | 71.4 | 71.4 | – | – | – | –
21 | Cn1cc(C(Nc2ccccn2)c2ccc(F)cc2)c2ccccc21 (centres undefined) | 51.9 (≈ 157 µM) | 38.6 (≈ 116 µM) | 49.1 (≈ 148 µM) | 51.6 (≈ 156 µM) | – | – | – | – | – | – | – | – | – | – | – | –
22 | Cn1cc(C(Nc2ccccn2)c2ccccc2F)c2ccccc21 (centres undefined) | 86.2 (≈ 260 µM) | 43.2 (≈ 130 µM) | 92.6 (≈ 279 µM) | 64.2 (≈ 194 µM) | – | – | – | – | – | – | – | – | – | – | – | –
